In brackets after ≈: the same amount, converted by molar mass. Activity calls are given as the source filed them. The rule behind the calls is not given here.
Key:
Acinetobacter baumannii [1] = test: Antimicrobial activity against carbapenem-intermediate or resistant Acinetobacter baumannii isolates by agar dilution method; format: functional
Procedure, shortened: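 Clinical isolates with imipenem or meropenem MIC ≥8 mg/liter were tested by agar dilution on Mueller-Hinton agar supplemented with 25 mg/liter calcium and 12.5 mg/liter magnesium. Inoculum was ~10⁴ CFU per spot from a 0.5 McFarland BHI suspension. Plates were incubated at 35°C for 18–24 h. Growth beyond a single colony or a slight haze counted as growth.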

Acinetobacter baumannii [2] = test: Antimicrobial activity against carbapenem-intermediate or resistant Acinetobacter baumannii assessed as percent susceptible isolates; format: functional
Acinetobacter baumannii [3] = test: Antimicrobial activity against carbapenem-intermediate or resistant Acinetobacter baumannii isolates by broth microdilution method; format: functional
Procedure, shortened: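 Tigecycline MIC by broth microdilution in freshly prepared CAMHB (25 mg/liter calcium, 12.5 mg/liter magnesium). Approximately 5 × 10⁵ CFU/ml was added to serial drug dilutions and incubated in ambient air at 35°C for 18–24 h. Isolates had imipenem or meropenem MIC ≥8 mg/liter.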

Acinetobacter baumannii [4] = test: Bactericidal activity against carbapenem-resistant Acinetobacter baumannii AA557 by time kill curve analysis; format: functional, organism-based
Procedure, shortened: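 Time-kill on AA557: mid-log (4 h) inoculum at ~5 × 10⁵ CFU/ml in 10 ml fresh CAMHB with tigecycline at 0.5×, 1×, 2× or 4× MIC, or at the calculated average free steady-state serum level, plus growth control. Sampled at 0, 2, 4, 8, 24 and 48 h and plated in duplicate on sheep-blood TSA (35°C, 18–24 h). Detection limit 40 CFU/ml. Experiments run in duplicate.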

Acinetobacter baumannii [5] = test: Bactericidal activity against carbapenem-resistant Acinetobacter baumannii AA557 assessed as reduction in colony count at 2 mg/liter after 24 hrs by time kill curve analysis; format: functional, organism-based

## NCC[C@H](O)C(=O)N[C@@H]1C[C@H](N)[C@@H](O[C@H]2O[C@H](CN)[C@@H](O)[C@H](O)[C@H]2O)[C@H](O)[C@H]1O[C@H]1O[C@H](CO)[C@@H](O)[C@H](N)[C@H]1O [AMIKACIN]
Acinetobacter baumannii [1]
  MIC50: 32 µg/mL (≈ 54.6 µM)
  MIC90: > 32 µg/mL
Acinetobacter baumannii [2]
  Activity: 38%

## O=C(O)c1cn(C2CC2)c2cc(N3CCNCC3)c(F)cc2c1=O [CIPROFLOXACIN]
Acinetobacter baumannii [2]
  Activity: 0%

## C[C@H]1c2cccc(O)c2C(=O)C2=C(O)[C@]3(O)C(=O)C(C(N)=O)=C(O)[C@@H](N(C)C)[C@@H]3[C@@H](O)[C@@H]21.O [DOXYCYCLINE]
Acinetobacter baumannii [1]
  MIC50: 2 µg/mL
  MIC90: > 32 µg/mL
Acinetobacter baumannii [2]
  Activity: 56%

## C[C@@H](O)[C@H]1C(=O)N2C(C(=O)O)=C(SCCNC=N)C[C@H]12 [IMIPENEM ANHYDROUS]
Acinetobacter baumannii [1]
  MIC50: 4 µg/mL (≈ 13.4 µM)
  MIC90: 64 µg/mL (≈ 214 µM)
Acinetobacter baumannii [2]
  Activity: 20%

## C[C@@H](O)[C@H]1C(=O)N2C(C(=O)O)=C(S[C@@H]3CN[C@H](C(=O)N(C)C)C3)[C@H](C)[C@H]12 [MEROPENEM]
Acinetobacter baumannii [1]
  MIC50: 16 µg/mL (≈ 41.7 µM)
  MIC90: > 128 µg/mL
Acinetobacter baumannii [2]
  Activity: 4%

## CN(C)c1ccc(O)c2c1C[C@H]1C[C@H]3[C@H](N(C)C)C(O)=C(C(N)=O)C(=O)[C@@]3(O)C(O)=C1C2=O [MINOCYCLINE]
Acinetobacter baumannii [1]
  MIC50: 0.5 µg/mL (≈ 1.09 µM)
  MIC90: 8 µg/mL (≈ 17.5 µM)
Acinetobacter baumannii [2]
  Activity: 83%

## CO[C@H]1/C=C/O[C@@]2(C)Oc3c(C)c(O)c4c(O)c(c(/C=N/N5CCN(C)CC5)c(O)c4c3C2=O)NC(=O)/C(C)=C\C=C\[C@H](C)[C@H](O)[C@@H](C)[C@@H](O)[C@@H](C)[C@H](OC(C)=O)[C@@H]1C [RIFAMPIN]
Acinetobacter baumannii [1]
  MIC50: 4 µg/mL (≈ 4.86 µM)
  MIC90: 8 µg/mL (≈ 9.72 µM)
Acinetobacter baumannii [2]
  Activity: inactive

## CN(C)c1cc(NC(=O)CNC(C)(C)C)c(O)c2c1C[C@H]1C[C@H]3[C@H](N(C)C)C(O)=C(C(N)=O)C(=O)[C@@]3(O)C(O)=C1C2=O [TIGECYCLINE]
Acinetobacter baumannii [2]
  Activity: 95%
Acinetobacter baumannii [3]
  MIC50: 1 µg/mL (≈ 1.71 µM)
  MIC90: 2 µg/mL (≈ 3.41 µM)
Acinetobacter baumannii [4]
  Activity: Active

## POLYMYXIN B
Acinetobacter baumannii [1]
  MIC50: 1 µg/mL
  MIC90: 1 µg/mL
Acinetobacter baumannii [2]
  Activity: 100%
Acinetobacter baumannii [5]
  log10CFU/ml: 1.6
